Here are results for three molecules from PMC7615481 (The Journal of biological chemistry, 2023).

Entries after “also recorded” stand apart in the source; their conditions may differ. Positions of bridges follow the written chain, without caps; N, C: chain ends. Residues, ends and D or L forms follow the SMILES beside them.

The target in assay [1] is T1, human GC-C (Homo sapiens, UniProt P25092). The assay is described as follows: In vitro GC assay, MnGTP as substrate, hGC-C. To be noted: 1 mM MnATP, 1 mM MnGTP; Fig. 4B. The assay is classed as biochemical.
T1 sequence (P25092 24-1073): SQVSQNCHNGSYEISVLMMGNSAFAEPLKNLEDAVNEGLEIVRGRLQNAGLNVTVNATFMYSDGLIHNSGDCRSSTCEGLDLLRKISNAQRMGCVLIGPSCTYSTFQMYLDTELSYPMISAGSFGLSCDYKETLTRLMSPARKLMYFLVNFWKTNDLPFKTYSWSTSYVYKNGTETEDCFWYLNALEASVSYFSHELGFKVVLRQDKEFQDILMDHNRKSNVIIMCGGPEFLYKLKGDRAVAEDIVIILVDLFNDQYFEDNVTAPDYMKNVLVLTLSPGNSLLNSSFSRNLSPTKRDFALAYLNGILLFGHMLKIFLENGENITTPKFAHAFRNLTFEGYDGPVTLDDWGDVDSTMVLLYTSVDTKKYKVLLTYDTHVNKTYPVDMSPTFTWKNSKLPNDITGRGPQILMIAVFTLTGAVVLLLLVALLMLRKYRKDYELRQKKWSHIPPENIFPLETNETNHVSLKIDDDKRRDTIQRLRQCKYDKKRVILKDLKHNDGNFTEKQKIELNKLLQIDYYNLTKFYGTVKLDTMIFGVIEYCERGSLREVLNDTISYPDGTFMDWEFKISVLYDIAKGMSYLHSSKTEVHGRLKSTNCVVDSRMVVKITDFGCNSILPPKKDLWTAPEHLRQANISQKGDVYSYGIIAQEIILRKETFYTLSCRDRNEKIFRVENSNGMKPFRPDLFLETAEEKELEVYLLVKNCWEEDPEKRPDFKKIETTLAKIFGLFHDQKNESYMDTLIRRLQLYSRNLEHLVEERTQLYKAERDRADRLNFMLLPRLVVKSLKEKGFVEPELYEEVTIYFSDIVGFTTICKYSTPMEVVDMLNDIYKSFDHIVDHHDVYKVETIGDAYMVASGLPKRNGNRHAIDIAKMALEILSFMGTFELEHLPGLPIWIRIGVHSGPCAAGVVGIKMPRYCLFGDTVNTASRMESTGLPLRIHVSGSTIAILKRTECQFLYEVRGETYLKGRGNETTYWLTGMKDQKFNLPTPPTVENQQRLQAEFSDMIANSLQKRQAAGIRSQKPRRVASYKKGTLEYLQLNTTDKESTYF
In assay [2] the target is T2, mouse GC-C (Mus musculus, UniProt Q3UWA6).
T2 sequence (Q3UWA6 20-1072): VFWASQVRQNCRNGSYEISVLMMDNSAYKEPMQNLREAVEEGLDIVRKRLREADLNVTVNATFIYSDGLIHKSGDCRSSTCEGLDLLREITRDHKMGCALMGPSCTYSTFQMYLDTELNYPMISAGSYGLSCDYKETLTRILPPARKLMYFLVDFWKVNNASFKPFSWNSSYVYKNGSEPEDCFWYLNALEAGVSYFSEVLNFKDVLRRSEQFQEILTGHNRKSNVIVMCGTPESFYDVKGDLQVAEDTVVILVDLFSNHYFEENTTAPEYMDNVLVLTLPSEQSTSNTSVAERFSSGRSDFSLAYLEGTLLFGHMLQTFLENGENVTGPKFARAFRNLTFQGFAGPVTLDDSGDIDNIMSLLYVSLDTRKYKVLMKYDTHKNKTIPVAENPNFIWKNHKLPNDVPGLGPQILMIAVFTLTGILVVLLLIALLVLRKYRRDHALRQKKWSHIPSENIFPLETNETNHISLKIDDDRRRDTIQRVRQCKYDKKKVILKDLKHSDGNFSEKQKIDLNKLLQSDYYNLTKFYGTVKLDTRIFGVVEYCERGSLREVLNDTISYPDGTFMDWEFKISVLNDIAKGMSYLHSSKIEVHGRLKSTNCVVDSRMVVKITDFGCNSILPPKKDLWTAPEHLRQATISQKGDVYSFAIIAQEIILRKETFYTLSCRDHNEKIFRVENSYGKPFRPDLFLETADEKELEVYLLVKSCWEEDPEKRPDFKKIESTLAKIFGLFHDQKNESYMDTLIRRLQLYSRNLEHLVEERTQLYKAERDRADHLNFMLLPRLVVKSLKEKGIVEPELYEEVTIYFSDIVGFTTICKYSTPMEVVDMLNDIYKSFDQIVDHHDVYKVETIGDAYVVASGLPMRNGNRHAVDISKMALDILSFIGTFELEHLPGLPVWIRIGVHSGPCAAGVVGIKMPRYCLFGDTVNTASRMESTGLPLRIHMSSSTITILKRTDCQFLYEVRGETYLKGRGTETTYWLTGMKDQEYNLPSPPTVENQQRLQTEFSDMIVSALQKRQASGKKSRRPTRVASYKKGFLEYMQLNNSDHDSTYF
Briefly: In vitro GC assay, MnGTP as substrate, mGC-C. The assay is classed as biochemical. To be noted: 1 mM MnATP, 1 mM MnGTP; Fig. 4B.

Assay [3] relates to hmCYC chimeric GC-C. Briefly: In vitro GC assay, MnGTP as substrate, hmCYC. The assay is classed as biochemical. As to conditions: 1 mM MnATP, 1 mM MnGTP; Fig. 4B.
The target of assay [4] is T2, mouse GC-C. Briefly: In vitro GC assay, MgGTP as substrate, with or without Lubrol, mGC-C. As to conditions: 1 mM MgGTP, Fig. 4A. The assay is classed as biochemical.
The subject of assay [5] is hmCYC chimeric GC-C. Briefly: In vitro GC assay, MgGTP as substrate, Lubrol-stimulated, hmCYC. The assay is classed as biochemical. As to conditions: 1 mM MgATP, 1 mM MgGTP, 0.1% Lubrol-PX; Fig. 4A.
The next assay relates to mhCYC chimeric GC-C. Briefly: In vitro GC assay, MgGTP as substrate, Lubrol-stimulated, mhCYC. The assay is classed as biochemical. To be noted: 1 mM MgATP, 1 mM MgGTP, 0.1% Lubrol-PX; Fig. 4A.
In assay [6] the test system is chimeric receptor harboring the mouse KHD. The assay is classed as biochemical. To be noted: 0.1% Lubrol-PX, MgGTP.
The target of assay [7] is T1, human GC-C. As to conditions: Mn2+ as metal ion; ref [25]; cited from earlier work.
A further assay has as its system hGC-C. As to conditions: Mg2+ as metal ion cofactor, ref [25]; cited from earlier work.
In assay [8] the test system is GC-CK516A. To be noted: Mg2+; ref [25]; cited from earlier work.
Assay [9] relates to GC-CK516A. To be noted: ref [25]; cited from earlier work.
Another assay has as its system GC-C. To be noted: in vitro; ref [38]; cited from earlier work.
Assay [10] deals with mhICD chimeric GC-C receptor. The assay is classed as binding. As to conditions: words; Fig. 2H lower panel.
Assay [11] has as its system mouse GC-C variant 2. Briefly: Radiolabeled ST binding to monolayers, mouse GC-C variant 2. As to conditions: monolayer HEK293E, Fig. 1E, three experiments.
The test system of a further assay is WT or GCD chimeric GC-C. The assay is classed as binding. To be noted: monolayers of HEK293E; Fig. 3E.
Assay [12] has as its target T2, mouse GC-C. The assay is classed as cell-based.
Another assay concerns mouse GC-C variant 1. The assay is described as follows: Ligand-stimulated cGMP production in HEK293E cells, mouse GC-C variant 1. The assay is classed as cell-based. As to conditions: 10^−6 M ST, RIA, Fig. 1D. In a few lines: (§1)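 HEK293E cells expressing the mouse GC-C variant were preincubated for 30 min at 37 °C in a humidified CO₂ incubator in DMEM-HG with serum, antibiotics and 500 μM IBMX. They were then exposed to medium alone or 10⁻⁶ M ST for 30 min. Monolayers were lysed in 0.1 N HCl, and cGMP was measured by RIA and normalized to cell-surface receptor amount. Representative of three independent experiments.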

The subject of assay [13] is mouse GC-C variant 2. The assay is described as follows: Ligand-stimulated cGMP production in HEK293E cells, mouse GC-C variant 2. The assay is classed as cell-based. As to conditions: 10^−6 M ST, RIA, Fig. 1D. In a few lines: as §1
The subject of assay [14] is hmCYC chimeric GC-C. The assay is classed as cell-based.
The target in assay [15] is T1, human GC-C. To be noted: ref [21]; cited from earlier work.
The subject of the next assay is mice. To be noted: mouse, in vivo; cited from earlier work.
A further assay has as its system mice lacking GC-C. To be noted: ref [12]; cited from earlier work.

For `Nc1ncnc2c1ncn2[C@@H]1O[C@H](COP(=O)(O)OP(=O)(O)OP(=O)(O)O)[C@@H](O)[C@H]1O` [ATP], at human GC-C [1], the “ATP-mediated inhibition of GC activity with MnGTP, hGC-C” value was “remained”. Also, the “ATP-mediated inhibition of GC activity with MnGTP, mGC-C” value at mouse GC-C [2] is “remained; also recorded: displayed ATP-mediated inhibition of MnGTP-mediated activity”. Moreover, in the assay with hmCYC chimeric GC-C [3], the “ATP-mediated inhibition of MnGTP-mediated activity, hmCYC” value is listed as “displayed ATP-mediated inhibition of MnGTP-mediated activity”. Also, at mouse GC-C [4] (1 mM MgATP, 0.1% Lubrol-PX), the “ATP-mediated inhibition of Lubrol-stimulated GC activity, mGC-C” value is “lost and no allosteric inhibition of guanylyl cyclase activity and no inhibition of detergent-mediated activity by ATP”. For the same molecule, the “ATP-mediated inhibition of Lubrol-stimulated GC activity, hmCYC” value with hmCYC chimeric GC-C [5] is recorded as “retained”. In addition, the “ATP-mediated inhibition of Lubrol-stimulated GC activity, mhCYC” value in the assay with mhCYC chimeric GC-C was “lost”. Also, in assay [6], the “ATP inhibition of detergent-mediated activity, chimeric receptor harboring the mouse KHD” value is “no inhibition of detergent-mediated activity by ATP”. Moreover, the “ATP inhibition of GC activity with Mn2+” value at human GC-C [7] is listed as “inhibits GC activity when Mn^2+ is the metal ion used in assays”. Besides, the “ATP inhibition of Lubrol-stimulated GC activity” value with hGC-C was “inhibits Lubrol-stimulated GC activity”. In addition, the “ATP inhibition of Lubrol-stimulated GC activity, GC-CK516A” value in the assay on GC-CK516A [8] is given as “inhibition is lost”. For the same molecule, the “ATP inhibition of GC activity with Mn2+, GC-CK516A” value in the assay on GC-CK516A [9] was “inhibition is also seen”. In addition, the “ATP inhibition of MnGTP-mediated and detergent-mediated GC activity” value in the assay with GC-C was “inhibit in vitro MnGTP-mediated and detergent-mediated GC activity”.
Turning to `CC(C)C[C@@H]1NC(=O)[C@H](CCC(=O)O)NC(=O)[C@@H]2CSSC[C@@H]3NC(=O)[C@H](C)NC(=O)[C@@H]4CCCN4C(=O)[C@H](CC(N)=O)NC(=O)[C@H](CSSC[C@H](NC(=O)[C@H](Cc4ccc(O)cc4)NC(=O)[C@H](CC(N)=O)NC(=O)[C@H](CO)NC(=O)[C@H](CO)NC(=O)[C@@H](N)CC(N)=O)C(=O)N2)NC(=O)[C@H](CSSC[C@@H](C(=O)N[C@@H](Cc2ccc(O)cc2)C(=O)O)NC(=O)CNC(=O)[C@H]([C@@H](C)O)NC3=O)NC1=O` [ST] (H-NSSNYCCELCCNPACTGCY-OH; disulfide 6-11, 7-15, 10-18; N-terminus and C-terminus assumed), the “affinity to the ST peptide of the mhICD chimera” value in [10] is recorded as “reduced affinity to the ST peptide”. Also, the “ligand binding ability of variant 2” value in the assay with mouse GC-C variant 2 [11] is reported as “marked reduction in the ligand binding ability”. The “binding to ST of GCD chimeric receptors” value in the assay with WT or GCD chimeric GC-C is “determined by the ECD”. On mouse GC-C [12], the “accumulation of cGMP at saturating ST, mGC-C” value was “much reduced in comparison with cells expressing hGC-C” and the “intracellular cGMP accumulation, mGC-C lower than hGC-C” value is ~ 10 fold. Moreover, the “cGMP levels on ST treatment, variant 1” value in the assay with mouse GC-C variant 1 is recorded as “significant increase in cGMP levels”. Moreover, the “cGMP levels on ST treatment, variant 2” value with mouse GC-C variant 2 [13] is reported as “remained unchanged”. Also, the “cGMP accumulation, hmCYC versus hGC-C” value in the assay on hmCYC chimeric GC-C [14] is “log order reduction in cGMP accumulation when compared to hGC-C”. At human GC-C [15], the “affinity of plasma membrane- and endoplasmic reticulum–associated hGC-C for ST” value is on record as “comparable affinities”. In addition, the “accumulation of fluid in the gut of mice on ST treatment” value with mice is “leads to the accumulation of fluid in the gut”. Also, the “ST-induced fluid accumulation in mice lacking GC-C” value in the assay with mice lacking GC-C is given as “resistant to ST-induced fluid accumulation”.
Regarding MgGTP, the “GC activity of mGC-C in the presence of MgGTP” value on mouse GC-C [4] (4 mM free MgCl2, 37 °C 10 min, words) is “lower than that of hGC-C”.
